In data set [1] the target is T1, Liver carboxylesterase B-1 (Rattus norvegicus, UniProt Q63010).
T1 sequence (Q63010 whole entry): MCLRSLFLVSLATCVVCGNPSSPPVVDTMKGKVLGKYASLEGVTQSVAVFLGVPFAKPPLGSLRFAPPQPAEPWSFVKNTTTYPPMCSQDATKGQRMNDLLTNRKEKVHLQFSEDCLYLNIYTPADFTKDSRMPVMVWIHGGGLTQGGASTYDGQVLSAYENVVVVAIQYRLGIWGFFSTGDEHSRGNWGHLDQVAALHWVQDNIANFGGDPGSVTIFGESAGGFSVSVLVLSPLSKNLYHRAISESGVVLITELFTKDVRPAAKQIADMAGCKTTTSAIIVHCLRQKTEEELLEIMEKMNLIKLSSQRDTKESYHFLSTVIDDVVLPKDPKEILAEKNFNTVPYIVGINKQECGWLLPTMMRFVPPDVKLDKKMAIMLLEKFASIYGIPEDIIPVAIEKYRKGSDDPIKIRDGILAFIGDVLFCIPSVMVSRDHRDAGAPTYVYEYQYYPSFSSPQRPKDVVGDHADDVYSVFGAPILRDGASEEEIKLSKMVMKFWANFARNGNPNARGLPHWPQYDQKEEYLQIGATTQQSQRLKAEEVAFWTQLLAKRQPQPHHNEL
As to the kind of experiment: Inhibition of carboxylesterase in Fischer 344 Rattus norvegicus (rat) liver microsomes using p-nitrophenyl acetate as substrate incubated for 5 min prior to substrate addition measured for 2 min by spectrophotometric analysis. In short, it runs like this:
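Livers from 8-week-old rats, perfused with 1% KCl; 100000g microsomal pellet solubilized in 1% n-octyl β-D-glucopyranoside and recentrifuged. Assayed at 0.8 mg/mL protein in 0.1 M sodium phosphate pH 7.4, 30 °C. PNPA 0.5 mM final, read at 405 nm. DMF ≤1%, solvent-corrected.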
A general note: Liver microsomes are vesicles of endoplasmic reticulum, rich in cytochrome P450 enzymes.

Data set [2] addresses T2, Juvenile hormone esterase (Trichoplusia ni, UniProt P30809+P30810).
T2 sequence (P30809 whole entry): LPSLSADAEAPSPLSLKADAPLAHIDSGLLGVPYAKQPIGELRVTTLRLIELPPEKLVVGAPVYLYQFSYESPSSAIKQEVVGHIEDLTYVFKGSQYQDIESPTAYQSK
T2 sequence (P30810 whole entry): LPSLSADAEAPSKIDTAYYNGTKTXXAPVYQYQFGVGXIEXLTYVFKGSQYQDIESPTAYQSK
As to the kind of experiment: Inhibition of Trichoplusia ni (cabbage looper) juvenile hormone esterase isolated from fifth-intsar larval stage using [3H]JH 3 as substrate incubated for 10 min prior to substrate addition measured after 15 min by liquid scintillation counting. The data set is classed as protein assay. In short, it runs like this: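 Day-2 fifth-instar larval hemolymph collected with PTU, spun at 1000g, diluted 1:1 in 0.1 M phosphate pH 7.4 with 0.01% PTU, then diluted 300-fold in 0.1 M sodium phosphate pH 7.4 containing 0.1 mg/mL BSA. Inhibitors (DMF ≤1%) preincubated at 30 °C. JH III 5 µM final, 30 °C. Isooctane partition, aqueous-phase radioactivity counted.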

The target in the next data set is T3, Liver carboxylesterase (Sus scrofa, UniProt Q29550).
T3 sequence (Q29550 whole entry): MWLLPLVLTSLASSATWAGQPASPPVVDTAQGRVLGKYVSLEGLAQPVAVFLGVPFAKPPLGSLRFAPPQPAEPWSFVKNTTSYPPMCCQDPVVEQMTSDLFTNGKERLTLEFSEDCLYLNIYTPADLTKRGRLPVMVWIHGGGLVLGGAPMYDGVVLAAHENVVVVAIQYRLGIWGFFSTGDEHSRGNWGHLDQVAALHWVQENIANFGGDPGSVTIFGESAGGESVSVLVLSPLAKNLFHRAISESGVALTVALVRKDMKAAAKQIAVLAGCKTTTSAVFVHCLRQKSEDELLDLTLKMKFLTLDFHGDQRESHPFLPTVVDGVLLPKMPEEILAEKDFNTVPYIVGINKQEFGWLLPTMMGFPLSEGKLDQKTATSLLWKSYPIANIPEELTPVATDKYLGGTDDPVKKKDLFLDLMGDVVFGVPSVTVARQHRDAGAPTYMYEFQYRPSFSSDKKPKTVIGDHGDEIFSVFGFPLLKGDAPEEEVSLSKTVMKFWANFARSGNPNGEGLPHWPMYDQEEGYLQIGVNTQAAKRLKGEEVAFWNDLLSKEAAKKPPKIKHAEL
In words: Inhibition of Sus scrofa (pig) carboxylesterase isolated from liver in using p-nitrophenyl acetate as substrate incubated for 5 min prior to substrate addition measured for 2 min by spectrophotometric analysis. In short, it runs like this: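 Crude porcine liver carboxylesterase, partially purified, working solution 0.02 mg total protein/mL (0.3 units/mL) in 0.1 M sodium phosphate, pH 7.4; […]. Inhibitors from DMF stocks (≤1% DMF, solvent-corrected). PNPA at 0.5 mM final, 30 °C, kinetic read at 405 nm.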

A short description of data set [3]: Solubility of the compound in sodium phosphate buffer at pH 7.4. The format is physicochemical.

Each structure is given as a SMILES string. ≈ marks a conversion by molar mass, not a printed value.

As to `O=S(=O)(CCc1ccccc1)CC(O)(O)C(F)(F)F`, the IC50 in data set [1] amounted to 1500 nM; in data set [2], 1780 nM; against Liver carboxylesterase it was 3390 nM.
Take `CCCCCCCCCCSCC(=O)C(F)(F)F`: the IC50 amounted to 115 nM in data set [1], 20 nM in data set [2] and 135 nM at Liver carboxylesterase.
Turning to `CCCCCCCCCCCCSCC(=O)C(F)(F)F`, the figures for the IC50 (in data set [1]; in data set [2]; on Liver carboxylesterase) were 164 nM, 15 nM and 119 nM, respectively.
Take `CCCCCCSCC(=O)C(F)(F)F`: the IC50 was 54.6 nM in data set [1] and 54.3 nM against Liver carboxylesterase.
For the molecule `CCCCCCS(=O)(=O)CC(O)(O)C(F)(F)F`, the IC50 in data set [1] was 1290 nM; in data set [2], 354 nM; against Liver carboxylesterase, 39000 nM.
As for `CCCCCCCCS(=O)(=O)CC(O)(O)C(F)(F)F`, the IC50 is 24.5 nM in data set [1], 147 nM in data set [2] and 5640 nM at Liver carboxylesterase. The molecule further yielded a solubility in data set [3] of 1500 µM (≈ 460 µg/mL).
Consider `O=C(CSCCc1ccccc1)C(F)(F)F`, for which the IC50 in data set [1] amounted to 162 nM; against Liver carboxylesterase it was 75.3 nM.
With `CCCCCCCCCCCCS(=O)(=O)CC(O)(O)C(F)(F)F`, the IC50 stood at 10.3 nM in data set [1], 191 nM in data set [2] and 473 nM at Liver carboxylesterase.
`CCCCCCCCCCS(=O)(=O)CC(O)(O)C(F)(F)F`: the IC50 in data set [1] came to 6.3 nM; in data set [2], 119 nM; at Liver carboxylesterase, 1420 nM.
On to `CCCCCCCCSCC(=O)C(F)(F)F`, for which the IC50 is 37.2 nM in data set [1], 1.6 nM in data set [2] and 36.8 nM against Liver carboxylesterase. The molecule also showed a solubility in data set [3] of 200 µM (≈ 51.3 µg/mL).

In general, IC50 refers to the concentration that gives 50% inhibition. Read a high IC50 as weaker potency in that assay. What is called solubility is the concentration that dissolves in the medium under given conditions. High values mean much dissolved substance, low ones little dissolved substance.

Values taken from ChEMBL document CHEMBL3046597, “Synthesis of new carboxylesterase inhibitors and evaluation of potency and water solubility” (Chem Res Toxicol, 2001).
